FGF22 binding: FGF22 (human) thermal shift binding; Q9HCT0; AID 651658; 1.5% of 340,000 active; recombinant FGF22 thermal shift, SYPRO orange fluorescence; percent of sucrose octasulfate shift, DMSO zero; activity (Tm shift, normalised), % at 9.99 µM;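 active = mean Tm shift, scaled 0 neutral to 100 positive control, at about 1.3% or above, every replicate too, limit read from the data; inconclusive = no clear call, values can overlap the other calls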
Target sequence (Q9HCT0 whole entry, looked up): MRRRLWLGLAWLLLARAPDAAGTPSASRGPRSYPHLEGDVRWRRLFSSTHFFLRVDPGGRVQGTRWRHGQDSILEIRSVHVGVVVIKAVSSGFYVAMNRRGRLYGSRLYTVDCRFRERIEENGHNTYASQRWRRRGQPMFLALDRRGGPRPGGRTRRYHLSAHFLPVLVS
CFTR F508del cor: correctors of CFTR F508del function in bronchial epithelial cells; activity (quench increase), % at 7.58 µM; 0.36% of 350,000 active; CFBE cells, YFP halide quenching; stimulated with forskolin plus potentiator P3; % fluorescence drop versus neutral controls;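 active = mean added fluorescence quench of at least 8% versus neutral control, with both replicates also reaching 8%; inconclusive = only one of the mean or replicate conditions met; inactive = mean below 8% and not both replicates reaching 8%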;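 note: cells transiently co-express mutant CFTR-F508del with the halide-sensitive YFP; corrector assay measuring rescue of mutant channel to the surface after 24 h compound exposure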
dFosB activator: mouse delta FosB homodimer activation | purified delta FosB, TAMRA-CDK5 oligo fluorescence polarization; percent of positive-control signal above neutral wells | P13346 | activation, % at 25 µM | 0.99% of 340,000 active;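 active = mean activation above about 17%, with every replicate also reaching it, limit read from the data, passing the limit was not always enough; inconclusive = only one of the two conditions met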
Target sequence (P13346 whole entry, looked up): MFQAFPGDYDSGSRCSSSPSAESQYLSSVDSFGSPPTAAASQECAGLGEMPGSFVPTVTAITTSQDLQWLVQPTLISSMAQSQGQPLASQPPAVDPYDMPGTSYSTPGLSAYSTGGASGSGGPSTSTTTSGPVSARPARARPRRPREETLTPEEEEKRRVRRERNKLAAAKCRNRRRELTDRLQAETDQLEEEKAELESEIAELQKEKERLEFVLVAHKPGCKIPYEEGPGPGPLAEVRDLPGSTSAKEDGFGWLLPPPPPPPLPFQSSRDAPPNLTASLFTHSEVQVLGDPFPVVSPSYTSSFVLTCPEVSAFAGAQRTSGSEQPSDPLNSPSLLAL
S100A4 inh HTS: S100A4-myosin IIA interaction inhibition. P26447. S100A4/TAMRA-MyoIIA peptide fluorescence polarization. inhibition, % at 10.7 µM. 0.14% of 360,000 active;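 active = mean inhibition of at least 70% across replicates, with every replicate also reaching that level; inconclusive = mean inhibition reaches 70% but some replicates fall short; inactive = mean inhibition below 70%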
Target sequence (P26447 whole entry, looked up): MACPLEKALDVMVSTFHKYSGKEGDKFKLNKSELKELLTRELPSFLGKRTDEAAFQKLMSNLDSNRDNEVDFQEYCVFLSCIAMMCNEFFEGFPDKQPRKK
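incubation = readout 5 min after mixing, signal stable up to 60 min | system = S100A4 monomer protein | buffer or medium = HEPES pH 7.2 with CaCl2, KCl, NaCl, DTT, Triton | benchmarks = neutral control DMSO, positive control TFP | also added = fluorescent myosin IIA peptide, 5 nM | compound dosing = one concentration per compound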
Large screens that a line does not name were inactive; ! = repeats disagree. Sampled rows, rich in hits. Any-hit rate of the full collection: about 2.2%.

COc1ccccc1OCC(=O)Nc1ccc(N2CCCCC2)cc1	none
Cc1cc2cc(CNC(=O)Nc3ccc(Cl)c(Cl)c3)ccc2n1C	S100A4 inh HTS 80
O=C(CCN1CCCCC1)NCC[C@@H]1CC[C@@H](NC(=O)C2CCCC2)[C@@H](CO)O1	none (no result: dFosB activator)
O=S(=O)(Nn1cnnc1)c1ccc2ccccc2c1	FGF22 binding 43.3
O=C(Nc1ccc(S(=O)(=O)N2CCCC2)cc1)N1c2ccccc2Sc2ccccc21	FGF22 binding 2.3
CCC(=O)N1CC2(CCN(Cc3ccc(Cl)cc3)CC2)c2c([nH]c3cc(OC)ccc23)[C@H]1CO	CFTR F508del cor 9.8 (no result: FGF22 binding, dFosB activator, S100A4 inh HTS)
CN(C)S(=O)(=O)c1cc(C(=O)NCc2ccccc2)c(Cl)cc1Cl	FGF22 binding 42.9
COc1cc(C(c2sc3nc(C)nn3c2O)N2CCN(c3ccccc3)CC2)cc(OC)c1OC (configuration not stated)	CFTR F508del cor 8.5
COc1ccc(S(=O)(=O)Nc2ccc3c(c2)C(=O)N([C@@H](C)CO)C[C@H](C)[C@H](CN(C)C(=O)Nc2ccc4c(c2)OCO4)O3)cc1	none (no result: FGF22 binding, dFosB activator, S100A4 inh HTS)
O=C(C[C@H]1CC[C@H]2[C@@H](COC[C@@H](O)CN2S(=O)(=O)c2ccc(F)cc2)O1)NCCN1CCCCC1	none (no result: dFosB activator)
C[C@@H]1CCCCO[C@@H](CN(C)C(=O)C2CCCCC2)[C@@H](C)CN([C@H](C)CO)C(=O)c2cc(NC(=O)Cc3ccccc3)ccc2O1	none (no result: dFosB activator)
C[C@H](CO)N1C[C@H](C)[C@H](CN(C)Cc2ccccc2)OCc2cn(nn2)CCCC1=O	none (no result: FGF22 binding, dFosB activator, S100A4 inh HTS)
Cc1cccc(NC(=O)C2CCN(S(=O)(=O)c3ccc4c(c3)NC(=O)CO4)CC2)c1C	none
CC(=O)c1ccc(NC(=O)CN2C(=O)/C(=C/C(C)=C/c3ccccc3)SC2=S)cc1	none (no result: CFTR F508del cor)
c1ccn2cc(-c3ccc4c(c3)OCCO4)nc2c1	FGF22 binding 43
CCCNC(=O)N1C[C@@H](C)[C@@H](OC)CN(C)C(=O)c2cc(NS(C)(=O)=O)ccc2OC[C@@H]1C	none (no result: dFosB activator)
O=C(Nc1ccccc1Cl)c1ccc2c(=O)n3c(nc2c1)CCC3	none
Cc1sc(NC(=O)c2ccco2)c(C(Nc2ccccn2)c2ccccc2)c1C (configuration not stated)	none (no result: FGF22 binding, CFTR F508del cor, S100A4 inh HTS)
C[C@H]1CN([C@@H](C)CO)C(=O)c2cc(NC(=O)Nc3ccc(C(F)(F)F)cc3)ccc2O[C@@H]1CN(C)Cc1ccccc1	FGF22 binding 27 (no result: dFosB activator)
Oc1c(Br)cc(Br)cc1C=NCc1ccc(F)cc1	FGF22 binding 43
CC(OC(=O)C1=Cc2ccccc2OC1)C(=O)NCC1CCCO1 (configuration not stated)	FGF22 binding 1.9
CCCC#Cc1ccc([C@H]2[C@@H](CO)N3CCCCN(S(=O)(=O)c4ccccc4C)C[C@H]23)cc1	CFTR F508del cor 14.1 (no result: dFosB activator)
COc1ccc(-c2[nH]ncc2CN2CCC(C(=O)N3CCOCC3)CC2)c(F)c1	none
CN(CCCS(=O)(=O)[O-])c1ccc(/C=C/c2ccc3ccccc3[n+]2C)cc1	none
CCNC(=O)CSc1nnc(CN2CCCCCC2=O)n1-c1ccccn1	FGF22 binding 43
CS(=O)(=O)NN1C(=O)c2ccccc2NC12CCCC2	FGF22 binding 43.0
COC(=O)c1ccsc1NC(=O)c1ccccc1	CFTR F508del cor 8.6
Cc1ccccc1C(=O)Nc1ccc(C(=O)N/N=C/c2ccncc2)cc1	none
CCCCCCCCCCOC(=O)Cn1c(COc2ccccc2OC)[n+](C)c2ccccc21	dFosB activator 25
COc1ccc(-n2c(SCC(N)=O)nc3sc4c(c3c2=O)CCC4)cc1	FGF22 binding 43
O=C(NCCCN1CCOCC1)c1sc2cc(F)ccc2c1Cl	none (no result: CFTR F508del cor)
CCOC(=O)[C@]12CCC=C1N(Cc1ccc3c(c1)OCO3)C(=O)[C@H](CC(=O)NCc1cccs1)C2	FGF22 binding 43.5 (no result: dFosB activator)
O=C(NCc1ccc(F)cc1)Nc1ccc(Cl)cc1	none
CCCN1C[C@@H](C)[C@H](OC)CN(C)C(=O)c2ccc(NC(=O)C3CC3)cc2OC[C@@H]1C	none (no result: dFosB activator)
CCN(CC)CCNc1nc2cc(OC)c(OC)cc2c2nc(-c3ccccc3)nn12	dFosB activator 151 (no result: FGF22 binding, CFTR F508del cor, S100A4 inh HTS)
Cc1noc(C)c1NC(=O)N[C@@H]1CC[C@H](CCNC(=O)C2CCOCC2)O[C@@H]1CO	S100A4 inh HTS 98 (no result: dFosB activator)
O=C(O)c1cccc(Nc2nc(C(F)(F)F)nc3ccccc23)c1	FGF22 binding 2.0
COCc1[nH][nH]c(=O)c1/C=N/N1CCOCC1	FGF22 binding 43.8
CC1(C)CC(=O)C=C(c2ccccc2-c2ccc3cc[nH]c3c2)C1=O	FGF22 binding 43 (no result: dFosB activator)
CC(C)C[C@@H](COCc1ccc(C(F)(F)F)cc1)N1CCN(C(=O)c2ccc(C(F)(F)F)cc2)CCC1=O	CFTR F508del cor 9.6 (no result: dFosB activator)
O=C1CN(S(=O)(=O)Cc2ccccc2)C[C@H]2[C@H](c3ccc(C#Cc4ccc(F)cc4)cc3)[C@H](CO)N12	none (no result: FGF22 binding, dFosB activator)
CC(OC(=O)c1cccs1)C(=O)NC1CCCCC1C (configuration not stated)	CFTR F508del cor 28.6
Cc1ccc(S(=O)(=O)N(C)C[C@@H]2OCCCC[C@H](C)Oc3ccc(NS(=O)(=O)c4c(C)noc4C)cc3C(=O)N([C@@H](C)CO)C[C@H]2C)cc1	none (no result: dFosB activator)
Cc1cccc(-c2ccc([C@H]3[C@@H](CO)N4CCCCN(C(=O)c5ccncc5)C[C@H]34)cc2)c1	none (no result: dFosB activator)
COc1ccc(NC(=O)N2CCN(S(C)(=O)=O)CC2)cc1	FGF22 binding 43
Cn1c(N)c(S(=O)(=O)NCc2ccc(Cl)cc2)c(=O)n(C)c1=O	FGF22 binding 44
Cc1nc2c(C)c(C)c(C)c(C)c2nc1C	none (no result: dFosB activator)
Cc1cc(C)cc(N(C(=O)c2sc(C)nc2C)C(C(=O)NCc2ccco2)c2ccccc2)c1 (configuration not stated)	none
CC1=Nc2cc(C(=O)O)ccc2Sc2ccc(Br)cc21	none
CSc1ccc(OC2CCCCC2NS(=O)(=O)c2ccc(Cl)cc2)cc1 (configuration not stated)	none (no result: CFTR F508del cor)
CCOP(=O)(OCC)c1nc(-c2cccc3ccccc23)oc1N1CCOCC1	none (no result: FGF22 binding, CFTR F508del cor, S100A4 inh HTS)
C[C@@H]1CN([C@@H](C)CO)C(=O)c2cc(C#CCN(C)C)cnc2O[C@@H]1CN(C)Cc1ccc(-c2ccccc2)cc1	none (no result: dFosB activator)
CC(C)C#Cc1ccc2c(c1)O[C@H](CN(C)C(=O)c1ccccn1)[C@@H](C)CN([C@@H](C)CO)S2(=O)=O	none (no result: dFosB activator)

Screening data: PubChem BioAssay, Broad Institute
